# Data: ChEMBL document CHEMBL3045677, “Sulfonamide-1,2,4-thiadiazole derivatives as antifungal and antibacterial agents: synthesis, biological evaluation, lipophilicity, and conformational studies” (2010)
# Key:
# Aspergillus niger = assay: Antifungal activity against Aspergillus niger ATCC 6275 at 28 degC measured after 72 hr by microdilution method; format: functional; conditions: ATCC 6275, 72 h
# Method in brief: (§1)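 Fungi were kept on malt agar at 4 °C. Spores were washed off with sterile 0.85% saline containing 0.1% Tween 80 and adjusted to about 1.0×10⁵ per well. Compounds were dissolved in DMSO (1 mg/ml stock) and serially diluted in malt broth with inoculum in 96-well plates, 72 h at 28 °C, for MIC. MFC came from subculture into fresh broth for a further 72 h at 28 °C.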
# Bacillus cereus [1] = assay: Antibacterial activity against clinical isolate Bacillus cereus at […] degC measured after 24 hr by microdilution method; format: functional
# Method in brief: (§2)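 Bacteria suspended in sterile saline at 1.0×10⁵ CFU/ml and added at 1.0×10⁴ CFU per well to LB broth with compound (1 mg/ml) in 96-well plates. Incubated 24 h at […] °C. MIC was the lowest concentration without visible growth under a binocular microscope. OD 655 nm was read against a blank and a positive control.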
# Listeria monocytogenes [2] = assay: Antibacterial activity against Listeria monocytogenes NCTC 7973 at […] degC measured after 24 hr by microdilution method; format: functional; conditions: NCTC 7973, 24 h; method in brief: as §2
# Escherichia coli [3] = assay: Antibacterial activity against Escherichia coli ATCC 35210 at […] degC measured after 72 hr by microdilution method; format: functional; conditions: ATCC 35210, 72 h
# Method in brief: (§3)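 Bactericidal endpoint: after the 24 h broth microdilution (1.0×10⁴ CFU per well, LB broth, […] °C), wells were serially subcultured into plates of fresh broth and incubated a further 72 h. MBC was the lowest concentration with no visible growth, taken as 99.5% killing of the original inoculum.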
# Pseudomonas aeruginosa [4] = assay: Antibacterial activity against Pseudomonas aeruginosa ATCC 27853 at […] degC measured after 72 hr by microdilution method; format: functional; conditions: ATCC 27853, 72 h; method in brief: as §3
# Staphylococcus aureus [5] = assay: Antibacterial activity against Staphylococcus aureus ATCC 6538 at […] degC measured after 72 hr by microdilution method; format: functional; conditions: ATCC 6538, 72 h; method in brief: as §3
# Micrococcus flavus [6] = assay: Antibacterial activity against Micrococcus flavus ATCC 10240 at […] degC measured after 72 hr by microdilution method; format: functional; conditions: ATCC 10240, 72 h; method in brief: as §3
# Aspergillus fumigatus = assay: Antifungal activity against plant isolate Aspergillus fumigatus at 28 degC measured after 72 hr by microdilution method; format: functional; method in brief: as §1
# Bacillus cereus [7] = assay: Antibacterial activity against clinical isolate Bacillus cereus at […] degC measured after 72 hr by microdilution method; format: functional; method in brief: as §3
# Pseudomonas aeruginosa [8] = assay: Antibacterial activity against Pseudomonas aeruginosa ATCC 27853 at […] degC measured after 24 hr by microdilution method; format: functional; conditions: ATCC 27853, 24 h; method in brief: as §2
# Fulvia fulva = assay: Antifungal activity against Passalora fulva TK5318 at 28 degC measured after 72 hr by microdilution method; format: functional; conditions: TK5318, 72 h; method in brief: as §1
# Talaromyces funiculosus = assay: Antifungal activity against Talaromyces funiculosus ATCC 36839 at 28 degC measured after 72 hr by microdilution method; format: functional; conditions: ATCC 36839, 72 h; method in brief: as §1
# Proteus mirabilis [9] = assay: Antibacterial activity against Proteus mirabilis at […] degC measured after 24 hr by microdilution method; format: functional; method in brief: as §2
# Salmonella typhimurium [10] = assay: Antibacterial activity against Salmonella enterica subsp. enterica serovar TyphimuriumATCC 13311 at […] degC measured after 72 hr by microdilution method; format: functional, Salmonella enterica subsp. enterica serovar Typhimurium; conditions: ATCC 13311, 72 h; method in brief: as §3
# Aspergillus versicolor = assay: Antifungal activity against Aspergillus versicolor ATCC 11730 at 28 degC measured after 72 hr by microdilution method; format: functional; conditions: ATCC 11730, 72 h; method in brief: as §1
# Salmonella typhimurium [11] = assay: Antibacterial activity against Salmonella enterica subsp. enterica serovar Typhimurium ATCC 13311 at […] degC measured after 24 hr by microdilution method; format: functional; conditions: ATCC 13311, 24 h; method in brief: as §2
# Trichoderma viride = assay: Antifungal activity against Hypocrea rufa IAM 5061 at 28 degC measured after 72 hr by microdilution method; format: functional; conditions: IAM 5061, 72 h; method in brief: as §1
# Escherichia coli [12] = assay: Antibacterial activity against Escherichia coli ATCC 35210 at […] degC measured after 24 hr by microdilution method; format: functional; conditions: ATCC 35210, 24 h; method in brief: as §2
# Listeria monocytogenes [13] = assay: Antibacterial activity against Listeria monocytogenes NCTC 7973 at […] degC measured after 72 hr by microdilution method; format: functional; conditions: NCTC 7973, 72 h; method in brief: as §3
# Staphylococcus aureus [14] = assay: Antibacterial activity against Staphylococcus aureus ATCC 6538 at […] degC measured after 24 hr by microdilution method; format: functional; conditions: ATCC 6538, 24 h; method in brief: as §2
# Proteus mirabilis [15] = assay: Antibacterial activity against Proteus mirabilis at […] degC measured after 72 hr by microdilution method; format: functional; method in brief: as §3
# Aspergillus flavus = assay: Antifungal activity against Aspergillus flavus ATCC 9643 at 28 degC measured after 72 hr by microdilution method; format: functional; conditions: ATCC 9643, 72 h; method in brief: as §1
# Penicillium ochrochloron = assay: Antifungal activity against Penicillium ochrochloron ATCC 9112 at 28 degC measured after 72 hr by microdilution method; format: functional; conditions: ATCC 9112, 72 h; method in brief: as §1
# Micrococcus flavus [16] = assay: Antibacterial activity against Micrococcus flavus ATCC 10240 at […] degC measured after 24 hr by microdilution method; format: functional; conditions: ATCC 10240, 24 h; method in brief: as §2
MIC (Aspergillus niger) [µM],MIC (Bacillus cereus [1]) [µM],MIC (Listeria monocytogenes [2]) [µM],MIC (Pseudomonas aeruginosa [8]) [µM],MIC (Fulvia fulva) [µM],MIC (Talaromyces funiculosus) [µM],MIC (Proteus mirabilis [9]) [µM],MIC (Aspergillus versicolor) [µM],Compound,MFC (Aspergillus niger) [µM],MBC (Escherichia coli [3]) [µM],MBC (Pseudomonas aeruginosa [4]) [µM],MBC (Staphylococcus aureus [5]) [µM],MBC (Micrococcus flavus [6]) [µM],MFC (Aspergillus fumigatus) [µM],MIC (Aspergillus fumigatus) [µM],MBC (Bacillus cereus [7]) [µM],MFC (Fulvia fulva) [µM],MFC (Talaromyces funiculosus) [µM],MBC (Salmonella typhimurium [10]) [µM],MFC (Aspergillus versicolor) [µM],other results
19.8,19.8,19.8,19.8,9.9,9.9,39.6,19.8,COc1cc(Cc2nnc(Nc3ccc([N+](=O)[O-])cc3)s2)c(S(=O)(=O)N2CCCC2)cc1OC,39.6,39.6,39.6,39.6,39.6,19.8,9.9,39.6,19.8,19.8,79.2,39.6,MIC (Salmonella typhimurium [11]): 39.6 µM; MFC (Trichoderma viride): 19.8 µM; MIC (Trichoderma viride): 9.9 µM; MIC (Escherichia coli [12]): 19.8 µM; MBC (Listeria monocytogenes [13]): 39.6 µM; MIC (Staphylococcus aureus [14]): 19.8 µM; MBC (Proteus mirabilis [15]): 79.2 µM; MFC (Aspergillus flavus): 39.6 µM; MIC (Aspergillus flavus): 19.8 µM; MFC (Penicillium ochrochloron): 39.6 µM; MIC (Penicillium ochrochloron): 19.8 µM; MIC (Micrococcus flavus [16]): 19.8 µM
19.1,19.1,19.1,19.1,9.6,19.1,38.2,38.2,COc1cc(Cc2nnc(Nc3ccc(Cl)cc3)s2)c(S(=O)(=O)N2CCN(C)CC2)cc1OC,38.2,76.4,76.4,76.4,19.1,38.2,9.6,38.2,19.1,38.2,38.2,38.2,MIC (Salmonella typhimurium [11]): 9.6 µM; MFC (Trichoderma viride): 19.1 µM; MIC (Trichoderma viride): 9.6 µM; MIC (Escherichia coli [12]): 19.1 µM; MBC (Listeria monocytogenes [13]): 76.4 µM; MIC (Staphylococcus aureus [14]): 38.2 µM; MBC (Proteus mirabilis [15]): 76.4 µM; MFC (Aspergillus flavus): 38.2 µM; MIC (Aspergillus flavus): 19.1 µM; MFC (Penicillium ochrochloron): 38.2 µM; MIC (Penicillium ochrochloron): 19.1 µM; MIC (Micrococcus flavus [16]): 9.6 µM
18.9,9.5,18.9,9.5,18.9,18.9,18.9,18.9,COc1cc(Cc2nnc(Nc3ccc(C(F)(F)F)cc3)s2)c(S(=O)(=O)N2CCCC2)cc1OC,37.8,37.8,18.9,18.9,37.8,37.8,18.9,18.9,75.6,37.8,18.9,37.8,MIC (Salmonella typhimurium [11]): 9.5 µM; MFC (Trichoderma viride): 18.9 µM; MIC (Trichoderma viride): 9.5 µM; MIC (Escherichia coli [12]): 18.9 µM; MBC (Listeria monocytogenes [13]): 18.9 µM; MIC (Staphylococcus aureus [14]): 9.5 µM; MBC (Proteus mirabilis [15]): 37.8 µM; MFC (Aspergillus flavus): 37.8 µM; MIC (Aspergillus flavus): 18.9 µM; MFC (Penicillium ochrochloron): 37.8 µM; MIC (Penicillium ochrochloron): 18.9 µM; MIC (Micrococcus flavus [16]): 18.9 µM
